From PMC3891043 (Canadian journal of chemistry, 2011)

Tests used:
[1] = cited from earlier work
[2] = Laser flash photolysis / femtosecond pump-probe spectroscopy; assay type: physicochemical
Summary of the method: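 Pump: 266 nm pulses (frequency-doubled 532 nm NOPA output from a 775 nm Ti/Sa laser), 1 μJ, <150 fs. Probe: supercontinuum from a CaF2 plate, 270–690 nm. Sample flowed through a 0.4 mm cell with a 0.2 mm spot. Probe and reference were read on photodiode arrays; cross-correlation <100 fs. Data to 50 ps were chirp-corrected, and 3–6 scans of 400 shots/point were averaged.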

[3] = Stability to aqueous hydrolysis; assay type: physicochemical; settings: compared with other pHP phosphates
[4] = Photolysis quantum yields; assay type: physicochemical; settings: for Φdis, disappearance quantum yield (pHP diethyl phosphates): λ = 300 nm, 50% aq CH3CN
Summary of the method: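 Caged compound (1–9 mmol/L) plus internal standard (caffeine or 4-acetamidophenol) in water, buffer or solvent, in a quartz tube. Irradiated in a Rayonet carousel (two 15 W, 3000 Å Hg lamps), with ferrioxalate actinometry. Aliquots taken every 30 s up to 5 min, diluted and run on C18 LC-MS (water/methanol gradient with ammonium formate/formic acid), three injections each. Quantitation used calibration curves; Φ = concentration change / photons absorbed. 1H NMR in D2O confirmed products.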

[5] = Stern-Volmer quenching with sorbate; assay type: physicochemical; settings: unbuffered 18 MΩ Ultrapure H2O; from KSV with kq assumed kdiff ~ 7.2 × 10^9 s^−1
Summary of the method: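 pHP GABA (0.001–0.01 mol/L) was diluted with potassium sorbate quencher (0–0.1 mol/L) and photolysed under the quantum-yield conditions (Rayonet, 3000 Å, LC-MS quantitation of GABA release). KSV came from Φ0/Φ vs [Q]. Triplet lifetime was obtained from KSV, taking kq as the diffusion rate in water.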

[6] = λ = 300 nm, reported earlier, for comparison, cited from earlier work
[7] = 300 nm, pH 5.0, ammonium acetate (0.01 mol/L), buffered CH3CN–H2O
[8] = unbuffered CH3CN–H2O (1:1), conversion <2%
[9] = unbuffered H2O, singlet λmax ~ 315 nm
[10] = unbuffered 18 MΩ Ultrapure H2O, conversion <2%
[11] = 300 nm, pH 7.3, HEPES (0.01 mol/L) and LiClO4 (0.1 mol/L)
[12] = 300 nm, pH 8.2, HEPES (0.01 mol/L) and LiClO4 (0.1 mol/L)
[13] = unbuffered H2O with acetonitrile (5%) added to dissolve the ester

p-hydroxyphenacyl [pHP]
Triplet energy of the conjugate base ([1]; conjugate base of pHP): 61.2 kcal/mol | Triplet energy ([1]; un-ionized pHP): 71.6 kcal/mol

NCCCC(=O)OCC(=O)c1ccc(O)c(C(N)=O)c1.O=C(O)C(F)(F)F [Compound 11, 4-(2-(3-Carbamoyl-4-hydroxyphenyl)-2-oxoethoxy)-4-oxobutan-1-aminium-2,2,2-trifluoroacetate]
k2, rate constant for triplet decay ([2]; unbuffered H2O): 2.2 109 s^−1

CCOP(=O)(OCC)OCC(=O)c1ccc(O)cc1OC [Compound 30, Diethyl (2-(4-hydroxy-2-methoxyphenyl)-2-oxoethyl) phosphate]
Stability to aqueous hydrolysis (qualitative) [3]: less stable to aqueous hydrolysis | Φdis, disappearance quantum yield (pHP diethyl phosphates) [4]: 0.59

CC(=O)c1ccc(O)cc1 [Compound 1d, p-hydroxyacetophenone, reference compound]
Reduction of pKa of the excited triplet state relative to ground-state pKa [1]: about 4.3 pKa units

N#Cc1cc(C(=O)COC(=O)CCCN)ccc1O.O=C(O)C(F)(F)F [Compound 13, 4-(2-(3-Cyano-4-hydroxyphenyl)-2-oxoethoxy)-4-oxobutan-1-aminium-2,2,2-trifluoroacetate]
Φapp, quantum yield for the appearance of GABA [4, 7]: 0.13 | Φapp, quantum yield for the appearance of rearranged acid [4, 7]: 0.19 | Φdis, quantum yield for the disappearance of pHP GABA [4, 7]: 0.21 | Φapp, quantum yield for the appearance of GABA [4, 8]: 0.35 | Φapp, quantum yield for the appearance of rearranged acid [4, 8]: 0.39 | Φdis, quantum yield for the disappearance of pHP GABA [4, 8]: 0.42 | τ^3, triplet lifetime [5]: 40.5 10^−9s

COc1cc(C(=O)COC(=O)CCCN)ccc1O.O=C(O)C(F)(F)F [Compound 2, 4-(2-(4-Hydroxy-3-methoxyphenyl)-2-oxoethoxy)-4-oxobutan-1-amonium-2,2,2-trifluoroacetate]
k2, rate constant for triplet decay ([2]; unbuffered H2O): 1.3 109 s^−1 | k1, rate constant for triplet rise [2, 9]: 2.2 1011 s^−1 | Φapp, quantum yield for the appearance of GABA [4, 10]: 0.06

CCOP(=O)(OCC)OCC(=O)c1ccc(O)cc1 [Compound 27, Diethyl (2-(4-hydroxyphenyl)-2-oxoethyl) phosphate]
Φdis, disappearance quantum yield (parent pHP diethyl phosphate) ([6]; 50% aq CH3CN): 0.40

NCCCC(=O)OCC(=O)c1ccc(O)c(C(=O)O)c1.O=C(O)C(F)(F)F [Compound 9, 4-(2-(3-Carboxy-4-hydroxyphenyl)-2-oxoethoxy)-4-oxobutan-1-aminium-2,2,2-trifluoroacetate]
k2, rate constant for triplet decay ([2]; unbuffered H2O): 1.0 109 s^−1 | k1, rate constant for triplet rise [2, 9]: 2.1 1011 s^−1

NCCCC(=O)OCC(=O)c1ccc(O)c(F)c1.O=C(O)C(F)(F)F [Compound 16, 4-(2-(3-Fluoro-4-hydroxyphenyl)-2-oxoethoxy)-4-oxobutan-1-aminium-2,2,2-trifluoroacetate]
Φapp, quantum yield for the appearance of GABA [4, 7]: 0.14 | Φapp, quantum yield for the appearance of rearranged acid [4, 7]: 0.14 | Φdis, quantum yield for the disappearance of pHP GABA [4, 7]: 0.15 | Φapp, quantum yield for the appearance of GABA [4, 10]: 0.15 | Φapp, quantum yield for the appearance of rearranged acid [4, 10]: 0.15 | Φdis, quantum yield for the disappearance of pHP GABA [4, 10]: 0.16 | τ^3, triplet lifetime [5]: 3.23 10^−9s

NCCCC(=O)OCC(=O)c1ccc(O)cc1.O=C(O)C(F)(F)F [Compound 1, 4-(2-(4-Hydroxyphenyl)-2-oxoethoxy)-4-oxobutan-1-aminium-2,2,2-trifluoroacetate]
k2, rate constant for triplet decay ([2]; unbuffered H2O): 3.0 ^c 109 s^−1 | k1, rate constant for triplet rise [2, 9]: 4.4 1011 s^−1 | Φapp, quantum yield for the appearance of GABA [4, 7]: 0.20 | Φapp, quantum yield for the appearance of rearranged acid [4, 7]: 0.18 | Φdis, quantum yield for the disappearance of pHP GABA [4, 7]: 0.21 | Φapp, quantum yield for the appearance of GABA [4, 11]: 0.20 | Φapp, quantum yield for the appearance of rearranged acid [4, 11]: 0.20 | Φdis, quantum yield for the disappearance of pHP GABA [4, 11]: 0.21 | Φapp, quantum yield for the appearance of GABA [4, 12]: 0.09 | Φapp, quantum yield for the appearance of rearranged acid [4, 12]: 0.06 | Φdis, quantum yield for the disappearance of pHP GABA [4, 12]: 0.09 | Φapp, quantum yield for the appearance of GABA [4, 10]: 0.19 | Φapp, quantum yield for the appearance of rearranged acid [4, 10]: 0.16 | Φdis, quantum yield for the disappearance of pHP GABA [4, 10]: 0.20

CCOP(=O)(OCC)OCC(=O)c1c(OC)cc(O)cc1OC [Compound 31, Diethyl (2-(4-hydroxy-2,6-dimethoxyphenyl)-2-oxoethyl) phosphate]
Stability to aqueous hydrolysis (qualitative) [3]: less stable to aqueous hydrolysis | Φdis, disappearance quantum yield (pHP diethyl phosphates) [4]: 0.69

COC(=O)c1cc(C(=O)COC(=O)CCCN)ccc1O.O=C(O)C(F)(F)F [Compound 10, 4-(2-(4-Hydroxy-3-(methoxycarbonyl)phenyl)-2-oxoethoxy)-4-oxobutan-1-aminium-2,2,2-trifluoroacetate]
k2, rate constant for triplet decay ([2]; unbuffered H2O): 1.3 109 s^−1 | k1, rate constant for triplet rise [2, 9]: 3.2 1011 s^−1

COc1cc(C(=O)COC(=O)CCCN)cc(OC)c1O.O=C(O)C(F)(F)F [Compound 3, 4-(2-(4-Hydroxy-3,5-dimethoxyphenyl)-2-oxoethoxy)-4-oxobutan-1-amonium-2,2,2-trifluoroacetate]
k1, rate constant for triplet rise [2, 13]: 2.7 1011 s^−1 | k2, rate constant for triplet decay [2, 13]: 2.8 ^d 109 s^−1 | Φapp, quantum yield for the appearance of GABA [4, 10]: 0.03 | Φdis, quantum yield for the disappearance of pHP GABA [4, 10]: 0.03

CC(=O)OCC(=O)c1ccc(O)cc1 [Compound 24, 2-(4-Hydroxyphenyl)-2-oxoethyl acetate]
Φdis, disappearance quantum yield (parent pHP acetate) ([6]; 20% aq CH3CN or DMSO): 0.30
